Assay results reported in ChEMBL document CHEMBL3102713, “The cytotoxic effect of 2-acylated-1,4-naphthohydroquinones on leukemia/lymphoma cells” (Bioorg Med Chem, 2014).

How the values were obtained:
CCRF-CEM [1] = experiment: Induction of apoptosis in human CCRF-CEM cells assessed as late apoptotic cells at 50 uM after 72 hrs by measuring phosphatidylserine translocation using annexin V-FITC/propidium iodide staining-based flow cytometric analysis (reference value: 0.1%); assay type: functional
HS27 = experiment: Cytotoxicity against human HS27 cells assessed as cell viability after 72 hrs by MTS assay; assay type: cell-based; details: HS27, 72 h
Outline: (§1)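 Cells seeded at 10,000 per well in 96-well plates; leukemia/lymphoma lines in RPMI, Hs27 fibroblasts in DMEM, both with 10% heat-inactivated FBS, penicillin and streptomycin, 37 °C, 5% CO2. Exposed to doubling concentrations from 1.56 to 100 µM for 72 h, then MTS added for 4 h. Absorbance read at 490 nm, reference 650 nm, cell-free background subtracted. Viability expressed relative to 1% DMSO solvent control. Eight replicates. IC50 is the concentration giving 50% inhibition of formazan conversion versus untreated cells.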

CCRF-CEM [2] = experiment: Induction of apoptosis in human CCRF-CEM cells assessed as viable cells at 50 uM after 72 hrs by measuring phosphatidylserine translocation using annexin V-FITC/propidium iodide staining-based flow cytometric analysis (reference value: 98.7%); assay type: functional; details: read-out: Activity
Ramos = experiment: Cytotoxicity against human Ramos cells assessed as cell viability after 72 hrs by MTS assay; assay type: functional, cell-based; outline: as §1
CCRF-CEM [3] = experiment: Induction of apoptosis in human CCRF-CEM cells assessed as necrotic cells at 50 uM after 72 hrs by measuring phosphatidylserine translocation using annexin V-FITC/propidium iodide staining-based flow cytometric analysis (reference value: 0.4%); assay type: functional
CCRF-CEM [4] = experiment: Cytotoxicity against human CCRF-CEM cells assessed as cell viability after 72 hrs by MTS assay; assay type: functional, cell-based; outline: as §1
Jurkat = experiment: Cytotoxicity against human Jurkat cells assessed as cell viability after 72 hrs by MTS assay; assay type: functional, cell-based; outline: as §1
[5] = Cytotoxicity against human NALM6 cells assessed as cell viability after 72 hrs by MTS assay; assay type: functional, cell-based; details: NALM-6, 72 h; outline: as §1
CCRF-CEM [6] = experiment: Induction of apoptosis in human CCRF-CEM cells assessed as early apoptotic cells at 50 uM after 72 hrs by measuring phosphatidylserine translocation using annexin V-FITC/propidium iodide staining-based flow cytometric analysis (reference value: 0.8%); assay type: functional
CCRF-CEM [7] = experiment: Induction of apoptosis in human CCRF-CEM cells using fluorogenic substrate assessed as caspase 3 activation at 50 uM after 8 hrs by measuring early apoptotic cells using flow cytometric analysis (reference value: 6.1%); assay type: functional
Outline: (§2)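 CEM cells were seeded at 50,000 per well in RPMI with 10% FBS and exposed for 8 h at 37 °C, with CCCP (50 µM) as positive control and untreated and 1% DMSO controls. Cells were labelled with NucView 488 caspase-3/7 live-cell fluorogenic substrate. Green-positive cells were counted by flow cytometry (FL1 vs FL2 dot plots), about 10,000 events per sample, in triplicate.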

CCRF-CEM [8] = experiment: Cytotoxicity against human CCRF-CEM cells assessed as intact mitochondrial membrane potential at 50 uM after 8 hrs by JC-1 red/green staining-based flow cytometry analysis (reference value: 96.7%); assay type: functional
CCRF-CEM [9] = experiment: Induction of apoptosis in human CCRF-CEM cells using fluorogenic substrate assessed as caspase 3 activation at 50 uM after 8 hrs by measuring late apoptotic cells using flow cytometric analysis relative to control; assay type: functional; outline: as §2
CCRF-CEM [10] = experiment: Cytotoxicity against human CCRF-CEM cells assessed as mitochondrial membrane depolarization at 50 uM after 8 hrs by JC-1 red/green staining-based flow cytometry analysis (reference value: 3.3%); assay type: functional
CCRF-CEM [11] = experiment: Induction of apoptosis in human CCRF-CEM cells assessed as caspase 3 activation at 50 uM after 8 hrs by measuring necrotic cells using flow cytometric analysis relative to control; assay type: functional; outline: as §2
CCRF-CEM [12] = experiment: Induction of apoptosis in human CCRF-CEM cells using fluorogenic substrate assessed as caspase 3 activation at 50 uM after 8 hrs by measuring viable cells using flow cytometric analysis (reference value: 93.9%); assay type: functional; outline: as §2
CCRF-CEM [13] = experiment: Induction of apoptosis in human CCRF-CEM cells assessed as early apoptotic cells at 10 uM after 72 hrs by measuring phosphatidylserine translocation using annexin V-FITC/propidium iodide staining-based flow cytometric analysis (reference value: 0.8%); assay type: functional
CCRF-CEM [14] = experiment: Induction of apoptosis in human CCRF-CEM cells using fluorogenic substrate assessed as caspase 3 activation at 1 uM after 8 hrs by measuring viable cells using flow cytometric analysis (reference value: 96.1%)
CCRF-CEM [15] = experiment: Cytotoxicity against human CCRF-CEM cells assessed as mitochondrial membrane depolarization at 10 uM by JC-1 red/green staining-based flow cytometry analysis; assay type: functional, cell-based; details: TDE = time-dependent effect
CCRF-CEM [16] = experiment: Cytotoxicity against human CCRF-CEM cells assessed as mitochondrial membrane depolarization at 10 uM after 6 hrs by JC-1 red/green staining-based flow cytometry analysis (reference value: 3.3%); assay type: functional
CCRF-CEM [17] = experiment: Cytotoxicity against human CCRF-CEM cells assessed as intact mitochondrial membrane potential at 10 uM after 8 hrs by JC-1 red/green staining-based flow cytometry analysis (reference value: 96.7%); assay type: functional
CCRF-CEM [18] = experiment: Induction of apoptosis in human CCRF-CEM cells assessed as late apoptotic cells at 10 uM after 72 hrs by measuring phosphatidylserine translocation using annexin V-FITC/propidium iodide staining-based flow cytometric analysis (reference value: 0.1%); assay type: functional
CCRF-CEM [19] = experiment: Cytotoxicity against human CCRF-CEM cells assessed as mitochondrial membrane depolarization at 10 uM after 8 hrs by JC-1 red/green staining-based flow cytometry analysis (reference value: 3.3%); assay type: functional
CCRF-CEM [20] = experiment: Induction of apoptosis in human CCRF-CEM cells assessed as caspase 3 activation at 10 uM after 8 hrs by measuring late apoptotic cells using flow cytometric analysis relative to control; assay type: functional
CCRF-CEM [21] = experiment: Induction of apoptosis in human CCRF-CEM cells assessed as caspase 3 activation at 10 uM after 8 hrs by measuring necrotic cells using flow cytometric analysis relative to control; assay type: functional
CCRF-CEM [22] = experiment: Induction of apoptosis in human CCRF-CEM cells assessed as viable cells at 10 uM after 72 hrs by measuring phosphatidylserine translocation using annexin V-FITC/propidium iodide staining-based flow cytometric analysis (reference value: 98.7%); assay type: functional; details: read-out: Activity
CCRF-CEM [23] = experiment: Induction of apoptosis in human CCRF-CEM cells assessed as necrotic cells at 10 uM after 72 hrs by measuring phosphatidylserine translocation using annexin V-FITC/propidium iodide staining-based flow cytometric analysis (reference value: 0.4%); assay type: functional
CCRF-CEM [24] = experiment: Cytotoxicity against human CCRF-CEM cells assessed as intact mitochondrial membrane potential at 10 uM after 6 hrs by JC-1 red/green staining-based flow cytometry analysis (reference value: 96.7%); assay type: functional
CCRF-CEM [25] = experiment: Induction of apoptosis in human CCRF-CEM cells using fluorogenic substrate assessed as caspase 3 activation at 10 uM after 8 hrs by measuring early apoptotic cells using flow cytometric analysis (reference value: 3.9%); assay type: functional

SMILES	IC50 (HS27) [µM]	IC50 (Ramos) [µM]	IC50 (CCRF-CEM [4]) [µM]	IC50 (Jurkat) [µM]	IC50 [5] [µM]	further results
C/C=C/C(=O)c1cc(O)c2ccccc2c1O	37.1	4.25	3.19	6.24	4.63	Activity (CCRF-CEM [1]): 0.4%; viability at 50 µM (CCRF-CEM [2]): 78.6%; Activity (CCRF-CEM [3]): 19.8%; Activity (CCRF-CEM [6]): 1.3%
CCC(=O)c1cc(O)c2ccccc2c1O	18	2.49	3.95	4.54	2.02	–
Cc1ccc(C(=O)c2cc(O)c3ccccc3c2O)cc1	4.37	0.52	0.74	3.35	2.41	–
N#CC(C#N)=NNc1cccc(Cl)c1 [CARBONYL CYANIDE M-CHLOROPHENYLHYDRAZONE]	–	–	–	–	–	Activity (CCRF-CEM [7]): 32.6%; Activity (CCRF-CEM [8]): 0%; Activity (CCRF-CEM [9]): 1.1%; Activity (CCRF-CEM [10]): 100%; Activity (CCRF-CEM [11]): 0%; Activity (CCRF-CEM [12]): 66.3%
CCCCCCCCCCCC(=O)c1cc(O)c2ccccc2c1O	43.8	0.98	5.99	6.56	5.8	Activity (CCRF-CEM [13]): 92.8%; Activity (CCRF-CEM [14]): 64.8%; Activity (CCRF-CEM [15]): tde; Activity (CCRF-CEM [16]): 36.8%; Activity (CCRF-CEM [17]): 37.7%; Activity (CCRF-CEM [18]): 3.7%; Activity (CCRF-CEM [19]): 62.3%; Activity (CCRF-CEM [20]): 0%; Activity (CCRF-CEM [21]): 0%; viability at 10 µM (CCRF-CEM [22]): 0.5%; Activity (CCRF-CEM [23]): 3%; Activity (CCRF-CEM [24]): 63.2%; Activity (CCRF-CEM [25]): 35.2%
CC(=O)c1cc(O)c2ccccc2c1O	9.87	0.75	5.24	5.6	5.09	–
O=C(c1ccccc1)c1cc(O)c2ccccc2c1O	8.3	4.13	5.44	6.35	2.58	–
COc1ccc(C(=O)c2cc(O)c3ccccc3c2O)cc1	4.97	0.66	0.01	2.78	0.88	–
